{"source": "ChEMBL document CHEMBL1123247", "about": "“Nucleoside conjugates. 7. Synthesis and antitumor activity of 1-beta-D-arabinofuranosylcytosine conjugates of ether lipids” (J Med Chem, 1986)", "key": {"[1]": {"test_system": "P388 leukemia (mouse)", "assay": "Antitumor activity was determined against the ip implanted P388 leukemia in mice by 45-day survivors in mice at 100 mg/kg (treatment of 1qd schedule) dosage", "conditions": "route intraperitoneal"}, "[2]": {"test_system": "L1210", "assay": "Antitumor activity was determined against the ip implanted L1210 leukemia in mice by percent increase in life span at 200 mg/kg (treatment of 1qd schedule) dosage", "format": "functional, Mus musculus", "conditions": "route intraperitoneal", "how_it_was_run": "(§1)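 DBA/2J mice in groups of 6 (wt 23-28 g) were inoculated ip with 1×10^6 L1210 cells on day 0. Dosing was ip from 24 h, in 0.9% NaCl with 0.5% Tween-80 (conjugates sonicated), across a range of doses. Mice were observed daily until death or 45 days. Median T/C was computed from survivors per NCI protocols, and ILS = (T/C − 1)×100.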"}, "[3]": {"test_system": "L1210", "assay": "Antitumor activity was determined against the ic implanted L1210 lymphoid leukemia in mice by […] at 100 mg/kg (1 qd treatment schedule) dosage; 17.5-7.0", "format": "functional, Mus musculus", "how_it_was_run": "(§2)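 DBA/2J mice, groups of 6 (26-32 g), got 1 × 10^5 L1210 cells ic on day 0. Dosing was ip starting 24 h later, as a sonicated solution or suspension in 0.9% NaCl with 0.5% Tween-80, over a wide dose range. Mice were followed daily until death. Median survival T/C was taken from survivors per NCI protocols, and ILS = (T/C − 1) × 100. Active range means doses giving ILS ≥25%; optimal dose means greatest ILS.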"}, "[4]": {"test_system": "P388", "assay": "Antitumor activity was determined against the ip implanted P388 leukemia in mice by percent median survival rate (treated/control) at 100 mg/kg (treatment of 1qd schedule) dosage; >45.0/12.0", "conditions": "route intraperitoneal"}, "[5]": {"test_system": "L1210", "assay": "Antitumor activity was determined against the ip implanted L1210 leukemia in mice by 45-day survivors in mice at 200 mg/kg (treatment of 1qd schedule) dosage", "format": "functional, Mus musculus", "conditions": "route intraperitoneal", "how_it_was_run": "as §1"}, "[6]": {"test_system": "P388", "assay": "Antitumor activity against the ip implanted P388 leukemia in mice expressed as optimal dose (1 qd treatment schedule) required to produce greatest increase in life span was determined", "format": "functional, Mus musculus", "how_it_was_run": "(§3)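 P388 leukemia: 1 × 10^6 cells were given ip on day 0 to DBA/2J mice, groups of 6 (23-33 g). Treatment was ip from 24 h after inoculation, vehicle 0.9% NaCl with 0.5% Tween-80. Mice were observed daily until death or 45 days. Median survival T/C was calculated from survivors per NCI protocols, and ILS = (T/C − 1) × 100. Active range means doses giving ILS ≥25%; optimal dose means greatest ILS.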"}, "[7]": {"test_system": "L1210", "assay": "Antitumor activity against ip implanted L1210 leukemia in mice expressed as active dose range (1 qd treatment schedule) required to produce increase in life span by >25% was determined; Range is 100-250", "format": "functional, Mus musculus", "how_it_was_run": "(§4)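 DBA/2J mice, groups of 6 (23-28 g), were inoculated ip with 1 × 10^6 L1210 cells on day 0. Dosing was ip from 24 h, in 0.9% NaCl with 0.5% Tween-80 (sonicated solution or suspension). Mice were observed daily until death or day 45. Median survival T/C followed NCI protocols, and ILS = (T/C − 1) × 100. Active range means doses giving ILS ≥25%; optimal dose means greatest ILS.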"}, "[8]": {"test_system": "L1210", "assay": "Antitumor activity against the ip implanted L1210 leukemia in mice expressed as optimal dose (1 qd treatment schedule) required to produce greatest increase in life span was determined", "format": "functional, Mus musculus", "how_it_was_run": "as §4"}, "[9]": {"test_system": "P388", "assay": "Antitumor activity was determined against the ip implanted L1210 leukemia in mice by change in […] at 100 mg/kg (treatment of 1qd schedule) dosage", "format": "functional, Mus musculus", "conditions": "route intraperitoneal, in the assay text read “P388 leukemia” for “L1210 leukemia”"}, "[10]": {"test_system": "L1210", "assay": "Antitumor activity against the ic implanted L1210 lymphoid leukemia in mice expressed as optimal dose (1 qd treatment schedule) required to produce greatest increase in life span was determined", "format": "functional, Mus musculus", "how_it_was_run": "as §2"}, "[11]": {"test_system": "L1210", "assay": "Antitumor activity was determined against the ic implanted L1210 lymphoid leukemia in mice by change in […] at 100 mg/kg (1 qd treatment schedule) dosage", "format": "functional, Mus musculus", "how_it_was_run": "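DBA/2J mice, 6 per group (wt 26-32 g), inoculated ic with 1×10^5 L1210 cells on day 0. Dosing ip began 24 h after inoculation, with a sonicated solution or suspension in 0.9% NaCl containing 0.5% Tween-80, given over a range of doses. Animals were followed daily until death. Body weight change, median survival T/C, and %ILS = (T/C − 1) × 100 were computed from survivors per NCI protocols.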"}, "[12]": {"test_system": "L1210", "assay": "Antitumor activity was determined against the ic implanted L1210 lymphoid leukemia in mice by range in survival days at 100 mg/kg (1 qd treatment schedule) dosage; Range is 14-18", "format": "functional, Mus musculus"}, "[13]": {"test_system": "P388", "assay": "Antitumor activity against ip implanted P388 leukemia in mice expressed as active dose range (1 qd treatment schedule) required to produce increase in life span by >25% was determined; Range is 50-100", "format": "functional, Mus musculus", "how_it_was_run": "as §3"}, "[14]": {"test_system": "P388", "assay": "Antitumor activity was determined against the ip implanted P388 leukemia in mice by percent increase in life span at 100 mg/kg (treatment of 1qd schedule) dosage", "conditions": "route intraperitoneal"}, "[15]": {"test_system": "P388", "assay": "Antitumor activity was determined against the ip implanted P388 leukemia in mice by range in survival days at 100 mg/kg (treatment of 1qd schedule) dosage; Range is 28->45", "conditions": "route intraperitoneal"}, "[16]": {"test_system": "L1210", "assay": "Antitumor activity was determined against the ip implanted L1210 leukemia in mice by change in […] at 200 mg/kg (treatment of 1qd schedule) dosage", "format": "functional, Mus musculus", "conditions": "route intraperitoneal", "how_it_was_run": "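DBA/2J mice, 6 per group (wt 23-28 g), inoculated ip with 1×10^6 L1210 cells on day 0. Treatment was given ip in 0.9% NaCl with 0.5% Tween-80, starting 24 h later. Weight change was taken on day 8. Mice were observed daily until death or 45 days. Median survival T/C and %ILS = (T/C − 1) × 100 came from survivors per NCI protocols, and 45-day survivors were counted.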"}, "[17]": {"test_system": "L1210", "assay": "Antitumor activity was determined against the ip implanted L1210 leukemia in mice by median survival time at 200 mg/kg (treatment of 1qd schedule) dosage; 17.5/7.0", "conditions": "route intraperitoneal"}, "[18]": {"test_system": "L1210", "assay": "Antitumor activity was determined against the ic implanted L1210 lymphoid leukemia in mice by percent increase in life span at 100 mg/kg (1 qd treatment schedule) dosage", "format": "functional, Mus musculus", "how_it_was_run": "as §2"}, "[19]": {"test_system": "L1210", "assay": "Antitumor activity was determined against the ip implanted L1210 leukemia in mice by range in survival days at 200 mg/kg (treatment of 1qd schedule) dosage; Range is 12->45", "format": "functional, Mus musculus", "conditions": "route intraperitoneal", "how_it_was_run": "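DBA/2J mice, 23-28 g, in groups of 6, were inoculated ip with 1×10^6 L1210 cells on day 0. Dosing was ip starting 24 h later on the stated daily schedules. Conjugates were given as sonicated solutions and reference prodrugs as suspensions in 0.9% NaCl with 0.5% Tween-80. Mice were observed daily until death or 45 days. Median survival T/C was calculated from survivors per NCI protocols.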"}}, "data": [{"smiles": "CCCCCCCCCCCCCCCC(=O)OC[C@H]1O[C@@H](n2ccc(N)nc2=O)[C@@H](O)[C@@H]1O", "values": [{"measurement": "Survivors", "setting": "[1]", "result": 4}, {"measurement": "ILS", "setting": "[2]", "result": 150}, {"measurement": "median survival time", "setting": "[3]", "result": 17.5, "unit": "days"}, {"measurement": "median survival time", "setting": "[4]", "result": "> 45", "unit": "days"}, {"measurement": "Survivors", "setting": "[5]", "result": 1}, {"measurement": "Optimal dose", "setting": "[6]", "result": 100, "unit": "mg"}, {"measurement": "Active dose range", "setting": "[7]", "result": 100, "unit": "mg/kg/day"}, {"measurement": "Optimal dose", "setting": "[8]", "result": 200, "unit": "mg/kg/day"}, {"measurement": "Weight change", "setting": "[9]", "result": 0.3, "unit": "g mouse-1"}, {"measurement": "Optimal dose", "setting": "[10]", "result": 100, "unit": "mg"}, {"measurement": "Weight change", "setting": "[11]", "result": -2.03, "unit": "g mouse-1"}, {"measurement": "Range", "setting": "[12]", "result": 14}, {"measurement": "Active dose range", "setting": "[13]", "result": 50, "unit": "mg/kg/day"}, {"measurement": "ILS", "setting": "[14]", "result": ">275"}, {"measurement": "Range", "setting": "[15]", "result": 28}, {"measurement": "Weight change", "setting": "[16]", "result": 2, "unit": "g mouse-1"}, {"measurement": "median survival time", "setting": "[17]", "result": 17.5, "unit": "days"}, {"measurement": "ILS", "setting": "[18]", "result": 150}, {"measurement": "Range", "setting": "[19]", "result": 12}]}]}
